Compound activity from PubChem.
PPC-1+TRAIL kill: compounds killing PPC-1 cancer cells with TRAIL present (potentiator screen, no TRAIL-free arm); PPC-1 cells + TRAIL, ATPLite viability luminescence; cell killing (% activity), % at 4 µM or 5 µM; 220,000 tested, 0.41% active; AID 1443;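 active means cell killing above 50% in the first pass at 4 µM, then a duplicate retest at 5 µM averaging 50% or more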
TRAIL sens C8: caspase-8 TRAIL sensitization | 360,000 tested, 1% active | NB7+C8 cells + TRAIL, ATPlite viability luminescence | inhibition (viability loss, TRAIL sensitization), % at 10 µM;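 active means compounds causing at least 50% loss of cell viability in the single-dose screen, relative to plate controls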
beta cell repl: induces beta-cell replication in MIN6 cells; MIN6 cells proliferation, ATPlite luminescence, 48 h; cells starved in 0.2% serum; 100% = growth in 10% serum; proliferation, % at 10 µM; 330,000 tested, 0.29% active;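 active means compounds whose signal lies at least 3.5 SD above the mean of all wells on their plate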
iPSC survival up: hiPSC single-cell survival enhancement; ATPlite luminescence; 100% = ROCK inhibitor wells, 0% = DMSO; survival enhancement, % at 20 µM; 360,000 tested, 0.044% active; in the data active means survival enhancement above about 18%;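 further: cells exposed to compounds for 16 hours before the ATP read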
FLuc stim CS: affects firefly luciferase, flagging false hits in luciferase stimulation screens | P08659 | ATPlite luciferase biochemical, luminescence, 10 min; 0 = ATP-free wells, 1 = DMSO control | activation factor at 10 µM | 200,000 tested, under 10 active;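 active means luciferase activation factor, scaled between plate controls, of at least 2 with compound at 10 µM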
Target sequence (P08659 whole entry, looked up): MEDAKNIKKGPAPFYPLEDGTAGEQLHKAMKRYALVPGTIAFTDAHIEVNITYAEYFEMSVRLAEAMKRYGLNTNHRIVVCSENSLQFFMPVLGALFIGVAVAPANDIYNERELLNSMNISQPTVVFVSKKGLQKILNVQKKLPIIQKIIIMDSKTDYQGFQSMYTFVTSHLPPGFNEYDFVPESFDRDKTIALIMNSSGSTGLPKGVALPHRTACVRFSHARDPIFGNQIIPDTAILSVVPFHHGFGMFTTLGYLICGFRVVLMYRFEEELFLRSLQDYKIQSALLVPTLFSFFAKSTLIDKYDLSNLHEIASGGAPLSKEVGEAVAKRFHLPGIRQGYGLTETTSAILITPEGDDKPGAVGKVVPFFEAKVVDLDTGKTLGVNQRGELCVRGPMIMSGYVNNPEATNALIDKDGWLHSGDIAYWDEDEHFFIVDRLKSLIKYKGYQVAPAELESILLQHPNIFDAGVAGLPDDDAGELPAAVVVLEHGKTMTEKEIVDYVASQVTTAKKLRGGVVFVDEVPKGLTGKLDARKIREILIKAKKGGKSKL
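System: luciferase plus luciferin reagent, cell-free; medium: PBS as buffer for the ATP substrate; dosing: test compounds dosed from 2 mM stocks in 100% DMSO; timing: 10 min post-reagent at room temperature; measured by: luminescence measurement of luciferase light output; evaluation: luciferase activation, seen as luminescence increase over controls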
FLuc inhib CS: counter-screen for luciferase assay inhibitors: firefly luciferase inhibition. inhibition, % at 10 µM. ATPLite firefly luciferase biochemical luminescence, 10 min. 200,000 tested, 1.5% active. P08659;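 active means inhibition above about 50% when tested at 10 µM, limit read from the data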
Hits are given with their value; - = inactive; . = not tested or not shown. Rows were chosen to be rich in hits. Some 1.8% of all compounds tested hit in one or more screens of this group.

SMILES	PPC-1+TRAIL kill	TRAIL sens C8	beta cell repl	iPSC survival up	FLuc stim CS	FLuc inhib CS
Cc1ccc(-c2cc3onc(-c4ccccc4)c3c(=O)n2C)cc1	.	78	-	-	.	.
CCOC(=O)C1(CCOc2ccccc2)CCN(Cc2cccc(OC)c2OC)CC1	.	-	-	-	.	.
O=C(c1cc(C2CC2)nc2ccccc12)N1N=C(C(F)F)CC1(O)C(F)F (centres undefined)	-	-	-	-	-	-
CC(C)n1cc(/C=N/Nc2ccc(Cl)c(C(=O)O)c2)c2ccccc21	.	-	-	-	.	.
Cc1ccc(N2C(N)=NC(N)=NC2(C)C)c(C)c1	-	72	-	-	-	-
CC(=O)Nc1ccc2c(c1)ncn2C	-	-	-	-	-	-
COc1ccc(C(=O)c2no[n+]([O-])c2C(=O)c2ccc(OC)cc2)cc1	-	93	-	-	-	-
CCC(C)(C)NC(=O)CN(Cc1ccc(OC)cc1)C(=O)CCC(=O)Nc1nccs1	.	-	-	-	.	.
COc1ccc(C2NN=C(c3c[nH]c4ccccc34)C2O)cc1 (centres undefined)	.	-	-	-	.	.
Cc1ccc(C(=O)NNC(=O)c2ccco2)cc1	-	-	-	-	-	57.3
CC(OC(=O)CCC(=O)c1ccc(F)cc1)C(=O)NC1CCCCC1C (centres undefined)	.	-	-	-	.	.
O=C(Nc1ccc2ccccc2c1)c1ccccc1F	.	-	-	-	.	.
CN(Cc1c(C(=O)N/N=C/c2ccccc2O)nnn1-c1nonc1N)C1CCCCC1	.	-	.	-	.	.
O=C(Nc1ccc2c(c1)CCC2)c1ccc(F)cc1	-	52	-	-	-	70
Cc1ccc(NC(=S)c2nc3ccccc3[nH]2)cc1	-	77	-	-	-	83
CCOC(=O)C(C)(C)Sc1ncnc2nc[nH]c12	-	-	-	-	-	-
CC(C(=O)Nc1ccc(F)c(F)c1F)N(C)CCOc1ccccc1 (centres undefined)	.	-	-	-	.	.
COc1ccc2c(c1)CC/C2=N\NC(=O)c1ccccc1	-	-	-	-	-	-
CCOC(=O)C(C)Sc1nnc(NC(=O)c2ccc3c(c2)OCO3)s1 (centres undefined)	-	-	-	-	-	-
CCOc1cccc(-c2nnc3n2N=C(c2cc(OC)ccc2OC)CS3)c1	-	-	-	-	-	-
c1ccc(-c2nc3ccccc3s2)nc1	-	-	-	-	-	61.1
Cc1cccc(NC(=O)CSc2n[nH]c(-c3cccnc3)n2)c1	.	-	-	-	.	.
CC1(C(=O)NS(=O)(=O)C2CC2)CCN(C(=O)COc2ccc(Cl)cc2Cl)C1 (centres undefined)	.	-	.	-	.	.
Cc1ccc2nc(-c3ccc(NC(=O)COC(=O)c4ccc([N+](=O)[O-])o4)cc3)sc2c1	50.6	71.5	-	-	-	-
CSc1cccc(CN2CCCC(C(=O)Nc3cccc(-n4cccn4)c3)C2)c1 (centres undefined)	.	-	-	-	.	.
SMILES	PPC-1+TRAIL kill	TRAIL sens C8	beta cell repl	iPSC survival up	FLuc stim CS	FLuc inhib CS
COc1ccccc1C(=O)Nc1cc(C)c(OCC(=O)N2CCOCC2)c(C)c1	.	-	-	-	.	.
COc1ccccc1N(C)S(=O)(=O)c1ccc(C(=O)Nc2nc(C)cs2)cc1	-	-	-	-	-	-
CCOc1ccc(-n2nc3cc(C)c(N)cc3n2)cc1	.	58.7	-	-	.	.
CCOc1ccc(N2C(N)=NC(N)=NC2(C)C)cc1	-	75	-	-	-	-
Cc1cc(/C=C2\SC(=O)N(C)C2=O)c(C)n1-c1ccc(O)cc1	.	-	-	-	.	.
O=C(/C=C/c1ccccc1Cl)Nc1cccc(O)c1	-	72	-	-	-	84
COc1ccc(CNC(=O)c2nc(S(=O)(=O)Cc3ccccc3)ncc2Cl)cc1	.	-	-	-	.	.
COCCCN=C1NN=C(c2cc(C)n(-c3ccccc3F)c2C)CS1	-	53	-	-	-	84
Cn1nc(C2CC2)cc1NC(=O)C1(C)CCN1C(=O)c1ccccc1CCc1ccccc1 (centres undefined)	.	-	.	-	.	.
C[C@@H](NC(=O)c1ncn2c1c(=O)[nH]c1ccc(Br)cc12)c1ccccc1	.	69	.	-	.	.
CCN=c1scc(-c2ccccc2)n1/N=C/c1ccccn1	-	89	-	-	-	74
Cc1cc(-c2nc3ccccc3s2)ccc1N	.	72.4	.	-	.	.
Cc1ccc2nc(/C(C#N)=C\c3ccc(N4CCOCC4)o3)[nH]c2c1	-	-	-	-	-	62
CCS(=O)(=O)c1ncc(Cl)c(C(=O)Nc2ccc(C)cc2)n1	.	84	-	-	.	.
O=S(Cc1ccc(Cl)cc1)c1ccccc1 (centres undefined)	.	-	.	-	.	.
CC(=O)Nc1ccc2c(c1)ncn2-c1ccc(C)cc1	-	-	-	-	-	53.0
COc1ccc(-c2cn3nc(C)c(C)nc3n2)cc1OC	.	-	-	-	.	.
CCOC(=O)c1cccc(NC(=O)/C=C/c2ccc3c(c2)OCO3)c1	-	85	-	-	-	-
O=Nc1ccc(NOC(=O)c2ccccc2Br)cc1	-	-	-	-	-	76.8
Cc1ccc2oc(C(=O)Nc3nnc(C)s3)c(C)c2c1	-	-	-	-	-	59
O=C(Nc1cccc(-c2ccc(N3CCOCC3)nn2)c1)c1ccccc1Cl	.	61	-	-	.	.
Cc1ccc2nc(-c3ccc(NC(=O)COC(=O)c4ccco4)cc3)sc2c1	55.1	71.1	-	-	-	-
CCc1ccc(S(=O)(=O)NC(=S)Nc2ccccc2)cc1	-	-	-	-	-	-
Cc1ccc(-c2nc(N)s[n+]2-c2ccccc2)cc1	-	-	.	-	-	79.7
COc1ccc(C2C(C(=O)N3CCN(c4ccccc4)CC3)c3ccccc3C(=O)N2C)cc1OC (centres undefined)	-	68.0	-	-	-	-
SMILES	PPC-1+TRAIL kill	TRAIL sens C8	beta cell repl	iPSC survival up	FLuc stim CS	FLuc inhib CS
CC(C)NC(=O)c1onc(CSc2ccc(F)cc2)c1C(=O)O	-	-	-	-	-	-
NC(Cc1ccccc1)c1csc(NC(=O)Nc2ccccc2Oc2ccccc2)n1 (centres undefined)	.	75	.	-	.	.
CC(C)CN(C(=O)CN(C)CC(=O)Nc1ccccc1C#N)c1c(N)n(CC(C)C)c(=O)[nH]c1=O	.	-	-	-	.	.
Cc1sc2ncnc(N=Nc3c(O)[nH]c4ccccc34)c2c1C	-	-	-	-	-	50
NC1=NC2(CCCCC2)N(c2cccc(Cl)c2)C(N)=N1	-	-	-	-	-	-
Cc1ccc(-n2c(C)cc(C3=NNC(=NC4CC4)SC3)c2C)cc1C	-	64	-	-	-	63
COc1ccc(-c2csc(NC(C)=O)n2)cc1OC	-	-	-	-	-	-
COn1c(SCc2ccc(Cl)cc2)nc2ccccc2c1=O	-	60	-	-	-	-
CCc1ccc(S(=O)(=O)/N=C2\C=C(Nc3ccc(C(=O)O)cc3)C(=O)c3ccccc32)cc1	.	-	-	-	.	.
COc1cc2c(cc1OC)C1=C(C#N)CC/C(=N\S(=O)(=O)c3ccccc3)N1CC2	-	-	-	-	-	-
